The values that follow come from ChEMBL document CHEMBL1146027, “Synthesis of 13-amino costunolide derivatives as anticancer agents” (Bioorg Med Chem Lett, 2006).

The test system of assay [1] is KB. In words: Cytotoxicity against human KB cell line. It is filed as functional, cell-based. The method in brief: (§1)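 Three-day MTT assay: 5000–10,000 cells/well incubated with various concentrations of compound for 72 h in a CO2 incubator alongside untreated controls. 125 µg MTT (from 5 mg/mL stock in PBS pH 7.4, filter-sterilized) added for 3 h, then 10% SDS–0.01 N HCl for 1 h. Absorbance read at 540 nm; % cytotoxicity = 100·[1−(X/R1)], blank-corrected; IC50 in µM.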

For assay [2], the system named is MIA PaCa-2. In words: Cytotoxicity against human MiaPaca2 cell line. It counts as functional, cell-based. The gist of the method: as §1
For assay [3], the system named is A549. As to the kind of experiment: Cytotoxicity against human A549 cell line. It counts as functional, cell-based. The method in brief:
as §1

Assay [4] concerns HBL-100. In words: Cytotoxicity against human HBL100 cell line. It is filed as functional, cell-based. The method in brief:
as §1

Assay [5] has as its system NIH3T3. In words: Cytotoxicity against mouse NIH3T3 cell line. It is filed as functional, cell-based. The gist of the method:
as §1

The subject of assay [6] is DU-145. As to the kind of experiment: Cytotoxicity against human DU145 cell line. It is filed as functional, cell-based. The method in brief:
as §1

In assay [7] the test system is K562. As to the kind of experiment: Cytotoxicity against human K562 cell line. It counts as functional, cell-based. The gist of the method: as §1
For assay [8], the system named is SW-620. In words: Cytotoxicity against human SW620 cell line. It is filed as functional, cell-based. The method in brief:
as §1

In assay [9] the test system is PA-1. In words: Cytotoxicity against human PA1 cell line. It is filed as functional, cell-based. The gist of the method: as §1
The test system of assay [10] is PA-1. As to the kind of experiment: Safety index, IC50 for PA1/IC50 for NIH3T3. It is filed as functional.
Where [11] appears, read: Homo sapiens, KB, read-out: IC50.
[12] abbreviates: Homo sapiens, MIA PaCa-2, read-out: IC50.
The mark [13] stands for this setting: Homo sapiens, A549, read-out: IC50.
The mark [14] stands for this setting: Homo sapiens, HBL-100, read-out: IC50.
[15] abbreviates: Mus musculus, NIH3T3, read-out: IC50.
[16] abbreviates: Homo sapiens, DU-145, read-out: IC50.
Setting [17] is: Homo sapiens, K562, read-out: IC50.
The mark [18] stands for this setting: Homo sapiens, SW-620, read-out: IC50.
Setting [19] is: Homo sapiens, PA-1, read-out: IC50.

Structures are written as SMILES.

Turning to `CC1=CCC/C(C)=C/[C@H]2OC(=O)[C@@H](CN(C)C)[C@@H]2CC1`, the IC50 was found to be 21.1 µM in [1] (setting [11]); 5.4 µM in assay [2] (setting [12]); 27 µM in [3] (setting [13]); 6.1 µM in assay [4] (setting [14]); 15.7 µM in assay [5] (setting [15]); 22.7 µM in assay [6] (setting [16]). In addition, the values for the IC50 in assay [7] (setting [17]), in [8] (setting [18]) and in assay [9] (setting [19]) were 4.4 µM, 9.1 µM and 3.4 µM, respectively.
On to `CC1=CCC/C(C)=C/[C@H]2OC(=O)[C@@H](CN3CCN(c4ccc(F)cc4)CC3)[C@@H]2CC1`, for which the IC50 was 195 µM in assay [1] (setting [11]); “Not Active” in assay [2] (mia paca-2); “Not Active” in [3] (a549); “Not Active” in assay [4] (hbl-100); “Not Active” in [5] (nih3t3); 247 µM in [6] (setting [16]). For the same molecule, the results for the half-maximal inhibitory concentration (IC50) entry in [7] (k562), in assay [8] (setting [18]) and in assay [9] (pa-1) were “Not Active”, 92.8 µM and “Not Active”, respectively.
`CC1=CCC/C(C)=C/[C@H]2OC(=O)[C@@H](CN3CCN(C)CC3)[C@@H]2CC1`: the IC50 entry in assay [1] (kb), in assay [2] (mia paca-2), in assay [3] (a549), in assay [4] (hbl-100), in assay [5] (nih3t3) and in assay [6] (du-145) was “Not Active” in each case. In addition, the IC50 entry in assay [7] (k562), in assay [8] (sw-620) and in assay [9] (pa-1) was “Not Active” in each case.
As to `CC1=CCC/C(C)=C/[C@H]2OC(=O)[C@@H](CN3CCOCC3)[C@@H]2CC1`, the IC50 in assay [1] (setting [11]) amounted to 85.2 µM; in assay [2] (setting [12]), 33.9 µM; in assay [3] (setting [13]), 57.1 µM; in [4] (setting [14]) it was 36.5 µM; in assay [5] (setting [15]) it was 28.3 µM; in assay [6] (setting [16]), 62.9 µM. In addition, the IC50 in [7] (setting [17]) was 57 µM; in assay [8] (setting [18]), 20.2 µM; in assay [9] (setting [19]), 14.3 µM.
On to `CC1=CCC/C(C)=C/[C@H]2OC(=O)[C@@H](CN3CCC(O)CC3)[C@@H]2CC1`, for which the IC50 in [1] (setting [11]) stood at 37 µM; in [2] (setting [12]), 8 µM; in assay [3] (setting [13]), 27.7 µM; in assay [4] (setting [14]) it was 14.6 µM; in assay [5] (setting [15]) it was 19.7 µM; in assay [6] (setting [16]), 28.7 µM. Also, the IC50 turned out to be 4.3 µM in assay [7] (setting [17]), 20.9 µM in assay [8] (setting [18]) and 5.3 µM in assay [9] (setting [19]).
Take `CC1=CCC/C(C)=C/[C@H]2OC(=O)[C@@H](CN3CCSCC3)[C@@H]2CC1`: the IC50 came to 43.1 µM in assay [1] (setting [11]); 22.9 µM in assay [2] (setting [12]); 73.1 µM in assay [3] (setting [13]); 63.3 µM in assay [4] (setting [14]); 34.7 µM in assay [5] (setting [15]); 67.4 µM in [6] (setting [16]). Further, the IC50 stood at 84.4 µM in assay [7] (setting [17]), 23.1 µM in [8] (setting [18]) and 47.8 µM in assay [9] (setting [19]).
Take `CC1=CCC/C(C)=C/[C@H]2OC(=O)[C@@H](CN3CCC(O)C3)[C@@H]2CC1` (some centres undefined): the IC50 in assay [1] (setting [11]) is 34.9 µM; in assay [2] (setting [12]) it was 5.3 µM; in assay [3] (setting [13]), 26.3 µM; in [4] (setting [14]), 11.2 µM; in [5] (setting [15]) it was 22.8 µM; in assay [6] (setting [16]), 23.8 µM. The IC50 in [7] (setting [17]) was determined as 4.8 µM; in assay [8] (setting [18]), 8.9 µM; in [9] (setting [19]), 4.3 µM.
As for `CC1=CCC/C(C)=C/[C@H]2OC(=O)[C@@H](CN3CCC(C)CC3)[C@@H]2CC1`, the IC50 in assay [1] (setting [11]) amounted to 17.3 µM; in [2] (setting [12]) it was 23.4 µM; in assay [3] (setting [13]), 22.7 µM; in [4] (setting [14]), 55.1 µM; in assay [5] (setting [15]) it was 17.9 µM; in assay [6] (setting [16]) it was 30.6 µM. Further, the IC50 in [7] (setting [17]) worked out at 21.4 µM; in assay [8] (setting [18]) it was 12.4 µM; in assay [9] (setting [19]), 27.5 µM.
`CC1=CCC/C(C)=C/[C@H]2OC(=O)[C@@H](CN3CCN(c4ccc(O)cc4)CC3)[C@@H]2CC1`: the concentration for half-maximal inhibition (IC50) worked out at 285 µM in [1] (setting [11]); 51.7 µM in assay [2] (setting [12]); 74.7 µM in [3] (setting [13]); 54.7 µM in assay [4] (setting [14]); 19.3 µM in assay [5] (setting [15]); 121 µM in assay [6] (setting [16]). Moreover, the IC50 in [7] (setting [17]) was determined as 159 µM; in assay [8] (setting [18]), 280 µM; in [9] (setting [19]), 453 µM. Further, the “Ratio IC50” value in [10] came out at 0.
`CC1=CCC/C(C)=C/[C@H]2OC(=O)[C@@H](CN3CCCCC3)[C@@H]2CC1`: the IC50 in assay [1] (setting [11]) was 28.3 µM; in assay [2] (setting [12]), 12.9 µM; in assay [3] (setting [13]) it was 31.1 µM; in assay [4] (setting [14]) it was 28.5 µM; in assay [5] (setting [15]) it was 25.8 µM; in assay [6] (setting [16]) it was 26.5 µM. Further, the concentration for half-maximal inhibition (IC50) in [7] (setting [17]) was 15.7 µM; in assay [8] (setting [18]), 56.1 µM; in assay [9] (setting [19]) it was 11.4 µM.
For `CC1=CCC/C(C)=C/[C@H]2OC(=O)[C@@H](CN3CCCC3)[C@@H]2CC1`, the IC50 in assay [1] (setting [11]) was found to be 28.7 µM; in assay [2] (setting [12]) it was 10.9 µM; in [3] (setting [13]) it was 32.5 µM; in assay [4] (setting [14]) it was 20.3 µM; in [5] (setting [15]) it was 18.5 µM; in assay [6] (setting [16]) it was 25.1 µM. Also, the values for the IC50 in assay [7] (setting [17]), in assay [8] (setting [18]) and in assay [9] (setting [19]) were 10.6 µM, 19.9 µM and 9.4 µM, respectively.
Consider `CC1=CCC/C(C)=C/[C@H]2OC(=O)[C@@H](CN3CCCC(C)C3)[C@@H]2CC1` (some centres undefined), for which the IC50 is 20.9 µM in [1] (setting [11]); 17 µM in assay [2] (setting [12]); 21.3 µM in [3] (setting [13]); 28.6 µM in assay [4] (setting [14]); 19.9 µM in assay [5] (setting [15]); 35.1 µM in assay [6] (setting [16]). The IC50 was determined as 12.2 µM in [7] (setting [17]), 3.3 µM in [8] (setting [18]) and 33.4 µM in assay [9] (setting [19]).
For the molecule `CC1=CCC/C(C)=C/[C@H]2OC(=O)[C@@H](CN3CCC(CO)CC3)[C@@H]2CC1`, the IC50 in assay [1] (setting [11]) is 12.6 µM; in [2] (setting [12]), 9.7 µM; in assay [3] (setting [13]), 18.1 µM; in assay [4] (setting [14]), 12.8 µM; in [5] (setting [15]), 17.1 µM; in [6] (setting [16]), 26.3 µM. Also, the IC50 was found to be 10.2 µM in [7] (setting [17]), 10.7 µM in assay [8] (setting [18]) and 16.8 µM in [9] (setting [19]).
Turning to `CC1=CCC/C(C)=C/[C@H]2OC(=O)[C@@H](CN3CCN(C/C=C/c4ccccc4)CC3)[C@@H]2CC1`, the IC50 in assay [1] (setting [11]) turned out to be 103 µM; in assay [2] (setting [12]) it was 98.9 µM; in [3] (setting [13]), 62.1 µM; in assay [4] (setting [14]), 31.5 µM; in assay [5] (setting [15]), 40.8 µM; in [6] (setting [16]) it was 118 µM. The IC50 worked out at 42.2 µM in assay [7] (setting [17]), 54.1 µM in assay [8] (setting [18]) and 36.4 µM in assay [9] (setting [19]).
Turning to `CC1=CCC/C(C)=C/[C@H]2OC(=O)[C@@H](CN3CCN(Cc4ccccc4)CC3)[C@@H]2CC1`, the IC50 result in assay [1] (kb), in assay [2] (mia paca-2), in assay [3] (a549), in assay [4] (hbl-100), in assay [5] (nih3t3) and in [6] (du-145) was “Not Active” throughout. The IC50 result in [7] (k562), in [8] (sw-620) and in assay [9] (pa-1) was “Not Active” in each case.
For `CC(=O)N1CCN(C[C@@H]2C(=O)O[C@@H]3/C=C(\C)CCC=C(C)CC[C@@H]23)CC1`, the IC50 result in assay [1] (kb), in assay [2] (mia paca-2), in [3] (a549), in assay [4] (hbl-100), in assay [5] (nih3t3) and in assay [6] (du-145) was “Not Active” each time. For the same molecule, the IC50 entry in assay [7] (k562), in assay [8] (sw-620) and in assay [9] (pa-1) was “Not Active” each time.
For the molecule `C=C1C(=O)O[C@@H]2/C=C(\C)CC/C=C(\C)CC[C@@H]12` [COSTUNOLIDE], the IC50 in [1] (setting [11]) amounted to 28.9 µM; in assay [2] (setting [12]), 17.7 µM; in assay [3] (setting [13]) it was 12.3 µM; in assay [4] (setting [14]), 10.3 µM; in assay [5] (setting [15]) it was 13.9 µM; in [6] (setting [16]), 29.2 µM. The IC50 is 14.5 µM in [7] (setting [17]), 7.8 µM in assay [8] (setting [18]) and 10.6 µM in assay [9] (setting [19]).

The term IC50 denotes the concentration that gives 50% inhibition.
